Source: ChEMBL document CHEMBL4689842, “EUbOPEN Chemogenomics Library wave 1” (2021)

Tested on: HEK-293T
Assay: Multiplex assay against HEK293T;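 as to Population Tubulin-Different-Phenotype (%): share of the cells with healthy nuclei that show this phenotype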
Type: toxicity, cell-based
Conditions: human
Method in brief: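 Cells were classed with CellPathfinder machine-learning gating, first as Hoechst high-intensity objects or normal cells, then (normal cells) as healthy, pyknosed or fragmented nuclei, and finally (pyknosed cells) as mitotic or apoptotic. Staining of live cells at seeding used Hoechst33342, BioTracker Green Microtubule Cytoskeleton Dye, MitoTracker Red and Annexin V Alexa Fluor 680, with imaging on a CQ1 microscope at 37°C and 5% CO2 after compound addition. Tubulin, mitochondrial-mass and membrane-permeability phenotypes are per cents of healthy-nucleus cells.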

[1] = 12 h, 1 µM, compound concentration 1 uM, replicate 1
[2] = 12 h, 1 µM, compound concentration 1 uM, replicate 2
[3] = 12 h, 10 µM, compound concentration 10 uM, replicate 1
[4] = 12 h, 10 µM, compound concentration 10 uM, replicate 2
[5] = 24 h, 1 µM, compound concentration 1 uM, replicate 1
[6] = 24 h, 1 µM, compound concentration 1 uM, replicate 2
[7] = 24 h, 10 µM, compound concentration 10 uM, replicate 1
[8] = 24 h, 10 µM, compound concentration 10 uM, replicate 2
[9] = 48 h, 1 µM, compound concentration 1 uM, replicate 1
[10] = 48 h, 1 µM, compound concentration 1 uM, replicate 2
[11] = 48 h, 10 µM, compound concentration 10 uM, replicate 1
[12] = 48 h, 10 µM, compound concentration 10 uM, replicate 2

CN1CCCC(n2nc(Cc3ccc(Cl)cc3)c3ccccc3c2=O)CC1.Cl (centres undefined) [AZELASTINE HYDROCHLORIDE]
Population Apoptotic (%) [1]: 50%
Population Fragmented Nuclei (%) [1]: 8%
Population Healthy Nuclei (%) [1]: 42%
Population Hoechst High Intensity Objects (%) [1]: 9%
Population Membrane Permeable-Phenotype (%) [1]: 3%
Population Mitochondria Different-Phenotype (%) [1]: 94%
Population Mitotic Cells (%) [1]: 49%
Population Normal (%) [1]: 90%
Population Pyknosed Nuclei (%) [1]: 50%
Population Tubulin-Different-Phenotype (%) [1]: 84%
Total Cell Count [1]: 333
Population Apoptotic (%) [2]: 40%
Population Fragmented Nuclei (%) [2]: 6%
Population Healthy Nuclei (%) [2]: 24%
Population Hoechst High Intensity Objects (%) [2]: 5%
Population Membrane Permeable-Phenotype (%) [2]: 4%
Population Mitochondria Different-Phenotype (%) [2]: 61%
Population Mitotic Cells (%) [2]: 59%
Population Normal (%) [2]: 94%
Population Pyknosed Nuclei (%) [2]: 69%
Population Tubulin-Different-Phenotype (%) [2]: 68%
Total Cell Count [2]: 190
Population Apoptotic (%) [3]: 82%
Population Fragmented Nuclei (%) [3]: 11%
Population Healthy Nuclei (%) [3]: 16%
Population Hoechst High Intensity Objects (%) [3]: 19%
Population Membrane Permeable-Phenotype (%) [3]: 2%
Population Mitochondria Different-Phenotype (%) [3]: 100%
Population Mitotic Cells (%) [3]: 17%
Population Normal (%) [3]: 80%
Population Pyknosed Nuclei (%) [3]: 72%
Population Tubulin-Different-Phenotype (%) [3]: 78%
Total Cell Count [3]: 289
Population Apoptotic (%) [4]: 89%
Population Fragmented Nuclei (%) [4]: 5%
Population Healthy Nuclei (%) [4]: 23%
Population Hoechst High Intensity Objects (%) [4]: 4%
Population Membrane Permeable-Phenotype (%) [4]: 3%
Population Mitochondria Different-Phenotype (%) [4]: 98%
Population Mitotic Cells (%) [4]: 10%
Population Normal (%) [4]: 95%
Population Pyknosed Nuclei (%) [4]: 70%
Population Tubulin-Different-Phenotype (%) [4]: 56%
Total Cell Count [4]: 231
Population Apoptotic (%) [5]: 56%
Population Fragmented Nuclei (%) [5]: 8%
Population Healthy Nuclei (%) [5]: 37%
Population Hoechst High Intensity Objects (%) [5]: 11%
Population Membrane Permeable-Phenotype (%) [5]: 3%
Population Mitochondria Different-Phenotype (%) [5]: 92%
Population Mitotic Cells (%) [5]: 43%
Population Normal (%) [5]: 88%
Population Pyknosed Nuclei (%) [5]: 54%
Population Tubulin-Different-Phenotype (%) [5]: 83%
Total Cell Count [5]: 353
Population Apoptotic (%) [6]: 50%
Population Fragmented Nuclei (%) [6]: 7%
Population Healthy Nuclei (%) [6]: 49%
Population Hoechst High Intensity Objects (%) [6]: 4%
Population Membrane Permeable-Phenotype (%) [6]: 5%
Population Mitochondria Different-Phenotype (%) [6]: 66%
Population Mitotic Cells (%) [6]: 50%
Population Normal (%) [6]: 95%
Population Pyknosed Nuclei (%) [6]: 43%
Population Tubulin-Different-Phenotype (%) [6]: 74%
Total Cell Count [6]: 223
Population Apoptotic (%) [7]: 82%
Population Fragmented Nuclei (%) [7]: 13%
Population Healthy Nuclei (%) [7]: 13%
Population Hoechst High Intensity Objects (%) [7]: 19%
Population Membrane Permeable-Phenotype (%) [7]: 0%
Population Mitotic Cells (%) [7]: 17%
Population Normal (%) [7]: 80%
Population Pyknosed Nuclei (%) [7]: 72%
Population Tubulin-Different-Phenotype (%) [7]: 59%
Total Cell Count [7]: 289
Population Apoptotic (%) [8]: 93%
Population Fragmented Nuclei (%) [8]: 8%
Population Healthy Nuclei (%) [8]: 33%
Population Hoechst High Intensity Objects (%) [8]: 7%
Population Membrane Permeable-Phenotype (%) [8]: 4%
Population Mitochondria Different-Phenotype (%) [8]: 100%
Population Mitotic Cells (%) [8]: 6%
Population Normal (%) [8]: 92%
Population Pyknosed Nuclei (%) [8]: 58%
Population Tubulin-Different-Phenotype (%) [8]: 38%
Total Cell Count [8]: 230
Population Apoptotic (%) [9]: 49%
Population Fragmented Nuclei (%) [9]: 14%
Population Healthy Nuclei (%) [9]: 42%
Population Hoechst High Intensity Objects (%) [9]: 14%
Population Membrane Permeable-Phenotype (%) [9]: 3%
Population Mitochondria Different-Phenotype (%) [9]: 72%
Population Mitotic Cells (%) [9]: 50%
Population Normal (%) [9]: 85%
Population Pyknosed Nuclei (%) [9]: 42%
Population Tubulin-Different-Phenotype (%) [9]: 70%
Total Cell Count [9]: 404
Population Apoptotic (%) [10]: 47%
Population Fragmented Nuclei (%) [10]: 7%
Population Healthy Nuclei (%) [10]: 65%
Population Hoechst High Intensity Objects (%) [10]: 5%
Population Membrane Permeable-Phenotype (%) [10]: 6%
Population Mitochondria Different-Phenotype (%) [10]: 48%
Population Mitotic Cells (%) [10]: 52%
Population Normal (%) [10]: 94%
Population Pyknosed Nuclei (%) [10]: 26%
Population Tubulin-Different-Phenotype (%) [10]: 71%
Total Cell Count [10]: 324
Population Apoptotic (%) [11]: 79%
Population Fragmented Nuclei (%) [11]: 20%
Population Healthy Nuclei (%) [11]: 6%
Population Hoechst High Intensity Objects (%) [11]: 27%
Population Membrane Permeable-Phenotype (%) [11]: 0%
Population Mitochondria Different-Phenotype (%) [11]: 100%
Population Mitotic Cells (%) [11]: 20%
Population Normal (%) [11]: 72%
Population Pyknosed Nuclei (%) [11]: 73%
Population Tubulin-Different-Phenotype (%) [11]: 38%
Total Cell Count [11]: 297
Population Apoptotic (%) [12]: 89%
Population Fragmented Nuclei (%) [12]: 8%
Population Healthy Nuclei (%) [12]: 57%
Population Hoechst High Intensity Objects (%) [12]: 18%
Population Mitochondria Different-Phenotype (%) [12]: 99%
Population Mitotic Cells (%) [12]: 10%
Population Normal (%) [12]: 81%
Population Pyknosed Nuclei (%) [12]: 34%
Population Tubulin-Different-Phenotype (%) [12]: 15%
Total Cell Count [12]: 231

Cl.N#Cc1ccc2[nH]cc(CCCCN3CCN(c4ccc5oc(C(N)=O)cc5c4)CC3)c2c1 [VILAZODONE HYDROCHLORIDE]
Population Apoptotic (%) [1]: 53%
Population Healthy Nuclei (%) [1]: 49%
Population Hoechst High Intensity Objects (%) [1]: 9%
Population Membrane Permeable-Phenotype (%) [1]: 1%
Population Mitochondria Different-Phenotype (%) [1]: 93%
Population Mitotic Cells (%) [1]: 46%
Population Normal (%) [1]: 90%
Population Pyknosed Nuclei (%) [1]: 44%
Population Tubulin-Different-Phenotype (%) [1]: 78%
Total Cell Count [1]: 364
Population Apoptotic (%) [2]: 20%
Population Fragmented Nuclei (%) [2]: 6%
Population Healthy Nuclei (%) [2]: 32%
Population Hoechst High Intensity Objects (%) [2]: 3%
Population Membrane Permeable-Phenotype (%) [2]: 6%
Population Mitochondria Different-Phenotype (%) [2]: 67%
Population Mitotic Cells (%) [2]: 79%
Population Normal (%) [2]: 96%
Population Pyknosed Nuclei (%) [2]: 61%
Population Tubulin-Different-Phenotype (%) [2]: 69%
Total Cell Count [2]: 138
Population Apoptotic (%) [3]: 93%
Population Healthy Nuclei (%) [3]: 8%
Population Hoechst High Intensity Objects (%) [3]: 25%
Population Membrane Permeable-Phenotype (%) [3]: 0%
Population Mitochondria Different-Phenotype (%) [3]: 100%
Population Mitotic Cells (%) [3]: 6%
Population Normal (%) [3]: 74%
Population Pyknosed Nuclei (%) [3]: 78%
Population Tubulin-Different-Phenotype (%) [3]: 92%
Total Cell Count [3]: 198
Population Apoptotic (%) [4]: 82%
Population Fragmented Nuclei (%) [4]: 12%
Population Healthy Nuclei (%) [4]: 16%
Population Hoechst High Intensity Objects (%) [4]: 23%
Population Membrane Permeable-Phenotype (%) [4]: 23%
Population Mitochondria Different-Phenotype (%) [4]: 84%
Population Mitotic Cells (%) [4]: 17%
Population Normal (%) [4]: 76%
Population Pyknosed Nuclei (%) [4]: 70%
Population Tubulin-Different-Phenotype (%) [4]: 96%
Total Cell Count [4]: 199
Population Apoptotic (%) [5]: 52%
Population Fragmented Nuclei (%) [5]: 6%
Population Healthy Nuclei (%) [5]: 58%
Population Hoechst High Intensity Objects (%) [5]: 6%
Population Membrane Permeable-Phenotype (%) [5]: 3%
Population Mitochondria Different-Phenotype (%) [5]: 87%
Population Mitotic Cells (%) [5]: 47%
Population Normal (%) [5]: 93%
Population Pyknosed Nuclei (%) [5]: 34%
Population Tubulin-Different-Phenotype (%) [5]: 71%
Total Cell Count [5]: 412
Population Apoptotic (%) [6]: 32%
Population Fragmented Nuclei (%) [6]: 5%
Population Healthy Nuclei (%) [6]: 43%
Population Hoechst High Intensity Objects (%) [6]: 5%
Population Membrane Permeable-Phenotype (%) [6]: 2%
Population Mitochondria Different-Phenotype (%) [6]: 60%
Population Mitotic Cells (%) [6]: 67%
Population Normal (%) [6]: 94%
Population Pyknosed Nuclei (%) [6]: 50%
Population Tubulin-Different-Phenotype (%) [6]: 58%
Total Cell Count [6]: 165
Population Apoptotic (%) [7]: 98%
Population Fragmented Nuclei (%) [7]: 19%
Population Healthy Nuclei (%) [7]: 5%
Population Hoechst High Intensity Objects (%) [7]: 21%
Population Membrane Permeable-Phenotype (%) [7]: 0%
Population Mitochondria Different-Phenotype (%) [7]: 100%
Population Mitotic Cells (%) [7]: 1%
Population Normal (%) [7]: 78%
Population Pyknosed Nuclei (%) [7]: 74%
Population Tubulin-Different-Phenotype (%) [7]: 100%
Total Cell Count [7]: 215
Population Apoptotic (%) [8]: 92%
Population Fragmented Nuclei (%) [8]: 10%
Population Healthy Nuclei (%) [8]: 12%
Population Hoechst High Intensity Objects (%) [8]: 25%
Population Membrane Permeable-Phenotype (%) [8]: 11%
Population Mitochondria Different-Phenotype (%) [8]: 94%
Population Mitotic Cells (%) [8]: 7%
Population Normal (%) [8]: 74%
Population Pyknosed Nuclei (%) [8]: 76%
Population Tubulin-Different-Phenotype (%) [8]: 94%
Total Cell Count [8]: 186
Population Apoptotic (%) [9]: 32%
Population Healthy Nuclei (%) [9]: 75%
Population Hoechst High Intensity Objects (%) [9]: 7%
Population Membrane Permeable-Phenotype (%) [9]: 2%
Population Mitochondria Different-Phenotype (%) [9]: 51%
Population Mitotic Cells (%) [9]: 67%
Population Normal (%) [9]: 92%
Population Pyknosed Nuclei (%) [9]: 15%
Population Tubulin-Different-Phenotype (%) [9]: 57%
Total Cell Count [9]: 639
Population Apoptotic (%) [10]: 33%
Population Fragmented Nuclei (%) [10]: 9%
Population Healthy Nuclei (%) [10]: 68%
Population Hoechst High Intensity Objects (%) [10]: 4%
Population Membrane Permeable-Phenotype (%) [10]: 6%
Population Mitochondria Different-Phenotype (%) [10]: 32%
Population Mitotic Cells (%) [10]: 66%
Population Normal (%) [10]: 95%
Population Pyknosed Nuclei (%) [10]: 22%
Population Tubulin-Different-Phenotype (%) [10]: 51%
Total Cell Count [10]: 263
Population Apoptotic (%) [11]: 94%
Population Fragmented Nuclei (%) [11]: 27%
Population Healthy Nuclei (%) [11]: 0%
Population Hoechst High Intensity Objects (%) [11]: 16%
Population Membrane Permeable-Phenotype (%) [11]: 0%
Population Mitochondria Different-Phenotype (%) [11]: 100%
Population Mitotic Cells (%) [11]: 5%
Population Normal (%) [11]: 83%
Population Pyknosed Nuclei (%) [11]: 72%
Population Tubulin-Different-Phenotype (%) [11]: 0%
Total Cell Count [11]: 248
Population Apoptotic (%) [12]: 95%
Population Fragmented Nuclei (%) [12]: 13%
Population Healthy Nuclei (%) [12]: 12%
Population Hoechst High Intensity Objects (%) [12]: 30%
Population Membrane Permeable-Phenotype (%) [12]: 17%
Population Mitochondria Different-Phenotype (%) [12]: 88%
Population Mitotic Cells (%) [12]: 4%
Population Normal (%) [12]: 69%
Population Pyknosed Nuclei (%) [12]: 73%
Population Tubulin-Different-Phenotype (%) [12]: 94%
Total Cell Count [12]: 191
